Assay results from publication PMC3925341 (Journal of medicinal chemistry, 2013).
“Also recorded” adds a separate entry of the source. Values belong to the compound of their own block, whether it stands above or below them.

Experiments:
[1] = test system: CUG^exp foci in DM1 cell model (HeLa cells transfected with DMPK-CTG960); test: FISH study of; assay type: cell-based; settings: 36 h
[2] = Solubility in buffer / water
[3] = test system: DM1 cell model (HeLa cells); test: Cellular and nuclear penetration by acridine fluorescence; assay type: cell-based; settings: monitored by inherent acridine fluorescence
How it was run: (§1)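 Live-cell time-lapse confocal imaging of HeLa cells co-transfected with a DMPK-CTG960 minigene plasmid and a GFP-MBNL1 plasmid. Test compound at 50 μM final. Images were taken just before addition and at 3, 6 and 10 h. Cells were relocated on a gridded dish by DIC. Compound uptake was followed by its acridine fluorescence, and foci by GFP-MBNL1. Untreated cells served as control. Z-stacks of 1 μm slices were taken at 10 h.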

[4] = test system: MBNL1 foci in live DM1 cell model (HeLa cells, DMPK-CTG960 and GFP-MBNL1); test: Time-lapse confocal microscopy of MBNL1 foci in live DM1 model cells; assay type: cell-based; settings: 50 μM, over 10 h
How it was run: as §1

[5] = test system: HeLa cells; test: Sulforhodamine B cytotoxicity assay; assay type: cell-based; settings: concentrations up to 75 μM, 24 h
[6] = test system: TAMRA-(CUG)6; test: Steady state fluorescence titration of 5'-TAMRA-; assay type: binding; settings: for fold decrease in KD compared to 2 (fold greater affinity to (CUG)6): relative to monomeric ligand 2; for KD: TAMRA-(CUG)6, 1X PBS
How it was run: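 TAMRA-(CUG)6 was titrated with increasing test compound in 1X PBS, with excitation at 560 nm and emission at 590 nm. Normalized fluorescence intensities were fitted to a binding equation with Fmax and F0 to give KD. Mean ± s.d. of three independent experiments.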

[7] = test system: (CUG)12·MBNL1; test: SPR-based inhibition of the MBNL1·; assay type: biochemical; settings: relative to monomeric ligand 2
How it was run: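 Biotinylated (CUG)12 was immobilized on a streptavidin SPR chip, with Tween-20 and excess competitor tRNA, in 1X PBS. The chip was preincubated with test compound to steady-state RU over 150 s. MBNL1 (0.65 μM) was then injected with compound held at the same concentration. Maximum RU at 150 s was converted to % (CUG)12 bound, normalized to no compound, and fitted dose-response for apparent IC50. Normalized IC50 = IC50 divided by the number of binding modules. Bivalent effect = normalized IC50 of monomer reference divided by that of dimer. Three experiments.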

[8] = test system: (CUG)12; test: Optical melting; assay type: binding; settings: 11 versus 7, same number of linker atoms
[9] = test system: CUG repeat; settings: cited from earlier work
[10] = test system: DM1 cell model (HeLa cells); settings: cited from earlier work
[11] = 20, 35 and 50 μM (any concentration)

- Aqueous solubility [2]: aqueous-soluble
- fold decrease in KD compared to 2 (fold greater affinity to (CUG)6) [6]: 206 fold
Structure (SMILES): Nc1nc(N)nc(NCCCCNc2c3ccccc3nc3c(C(=O)NCCCNCCCNCCCNC(=O)c4cccc5c(NCCCCNc6nc(N)nc(N)n6)c6ccccc6nc45)cccc23)n1 [Ligand 9]
- (CUG)960 foci dispersion ([1]; 20 μM, p-value < 0.009): partial foci dispersion
- (CUG)960 foci dispersion ([1]; 35 μM, p-value < 0.009): partial foci dispersion
- (CUG)960 foci dispersion ([1]; 50 μM): full foci dispersion
- cellular and nuclear penetration [3]: both cell- and nucleus-permeable; also recorded: penetrate the cellular and nuclear membrane
- MBNL1 foci dispersion in live cells [4]: almost complete dispersion; also recorded: gradually dispersing over time; also recorded: almost all the foci are dispersed; also recorded: gradual MBNL1 foci dispersion
- cytotoxicity [5]: less than 20%
- fold tighter binder than 10 ([6]; 9 versus 10): 10 fold
- bivalent effect (ratio of normalized IC50 of 2 to that of the dimeric ligand) [7]: 133
- fold greater inhibition potency than 2 in inhibiting formation of the (CUG)12·MBNL1 complex [7]: 266 fold

Structure (SMILES): NCCCNCCCCNCCCN [spermine, Spermine, reference compound]
- (CUG)960 foci dispersion [1, 11]: no significant foci dispersion

- Solubility in the buffer used for optical melting (Solution) ([2]; N.S. = not sufficiently soluble): not fully soluble
- cellular and nuclear penetration [3]: cell-permeable and nucleus-permeable
Structure (SMILES): Nc1nc(N)nc(NCCCCNc2c3ccccc3nc3ccc(C(=O)NCCCNCCCCCCCCNCCCNC(=O)c4ccc5nc6ccccc6c(NCCCCNc6nc(N)nc(N)n6)c5c4)cc23)n1 [Ligand 5]
- (CUG)960 foci dispersion [1, 11]: no significant foci dispersion

- KD [6]: close to the monomeric ligand 2
Structure (SMILES): Nc1nc(N)nc(NCCCCNc2c3ccccc3nc3ccc(C(=O)NCCOCCOCCNC(=O)c4ccc5nc6ccccc6c(NCCCCNc6nc(N)nc(N)n6)c5c4)cc23)n1 [Ligand 7]
- bivalent effect (ratio of normalized IC50 of 2 to that of the dimeric ligand) [7]: 8

- fold decrease in KD compared to 2 (fold greater affinity to (CUG)6) [6]: 17 fold
Structure (SMILES): Nc1nc(N)nc(NCCCCNc2c3ccccc3nc3c(C(=O)NCCNCCNCCNCCNC(=O)c4cccc5c(NCCCCNc6nc(N)nc(N)n6)c6ccccc6nc45)cccc23)n1 [Ligand 10]
- bivalent effect (ratio of normalized IC50 of 2 to that of the dimeric ligand) [7]: 24

- KD [6]: close to the monomeric ligand 2
Structure (SMILES): Nc1nc(N)nc(NCCCCNc2c3ccccc3nc3ccc(C(=O)NCCCOCCOCCOCCCNC(=O)c4ccc5nc6ccccc6c(NCCCCNc6nc(N)nc(N)n6)c5c4)cc23)n1 [Ligand 12]
- bivalent effect (ratio of normalized IC50 of 2 to that of the dimeric ligand) [7]: 5

Structure (SMILES): Nc1nc(N)nc(NCCCCNc2c3ccccc3nc3c(C(=O)NCCOCCOCCOCCOCCOCCNC(=O)c4cccc5c(NCCCCNc6nc(N)nc(N)n6)c6ccccc6nc45)cccc23)n1 [Ligand 8]
- bivalent effect (ratio of normalized IC50 of 2 to that of the dimeric ligand) [7]: 4

- fold decrease in KD compared to 2 (fold greater affinity to (CUG)6) [6]: 14 fold
Structure (SMILES): Nc1nc(N)nc(NCCCCNc2c3ccccc3nc3c(C(=O)NCCNCCNCCNC(=O)c4cccc5c(NCCCCNc6nc(N)nc(N)n6)c6ccccc6nc45)cccc23)n1 [Ligand 11]
- (CUG)960 foci dispersion [1, 11]: no significant foci dispersion
- fold higher ΔTm value than 7 [8]: > 3 fold
- bivalent effect (ratio of normalized IC50 of 2 to that of the dimeric ligand) [7]: 29

Structure (SMILES): CNC(=O)c1ccc2nc3ccccc3c(NCCCCNc3nc(N)nc(N)n3)c2c1 [Ligand 2]
- (CUG)960 foci dispersion [1, 11]: no significant foci dispersion
- cytotoxicity [5]: less than 20%

Structure (SMILES): COc1ccc2nc3cc(Cl)ccc3c(NCCCCNc3nc(N)nc(N)n3)c2c1 [Ligand 1]
- selectivity for CUG repeat relative to a random duplex [9]: over 50 fold
- cell permeability [10]: poor cell permeability

Structure (SMILES): Nc1nc(N)nc(NCCCCNc2c3ccccc3nc3ccc(C(=O)NCCOCCOCCOCCOCCOCCNC(=O)c4ccc5nc6ccccc6c(NCCCCNc6nc(N)nc(N)n6)c5c4)cc23)n1 [Ligand 13]
- bivalent effect (ratio of normalized IC50 of 2 to that of the dimeric ligand) [7]: 3
